Reference: publication PMC2213384 (The Journal of Experimental Medicine, 1998)
Like-named read-outs stand apart in the source and are kept apart here. Marks after values point to notes of the source that are not given here.

Experiments:
Qa-1^b [1] = format: binding, mouse; conditions: for Binding of poly-Gly peptides to Qa-1^b (in words): Table 2 in words, 20 μM; for Blocking of / binding to Qa-1^b at 20 μM (in words): 20 μM competitor
[2] = Solubility of peptides in running buffer / aqueous solvents; format: physicochemical
Summary of the method: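 Solubility was judged for peptides used as competitors in SPR on a Biacore 2000 at 25°C. The running buffer was Hepes-buffered saline, or 2% DMSO in HBS for the hydrophobic leader peptides. Competitors were at 20 μM (poly-Gly series titrated up to 20 μM), co-injected with 0.5 μM soluble Qa-1b at 1 μl/min for 20 min over immobilized QdmC5.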

sM3 = experiment: SPR direct binding of sM3 to immobilized QdmC5; conditions: Fig. 1 B; 0.5 μM sM3, 20 μl at 1 μl/min
sCD1 = experiment: SPR direct binding of sCD1 to immobilized QdmC5; conditions: data not shown
[3] = molecular target: QdmC5 peptide (…) (mouse); experiment: SPR
[4] = molecular target: QdmC5 peptide (…) (mouse); experiment: SPR; remark: listed apart in the source
[5] = molecular target: QdmC5 peptide (…) (mouse); experiment: SPR; remark: listed apart in the source
[6] = molecular target: QdmC5 peptide (…) (mouse); experiment: SPR; remark: listed apart in the source
Qa-1^b [7] = conditions: previous finding; ref [6]; cited from earlier work
[8] = molecular target: soluble Qa-1^b/β2-microglobulin dimer (mouse (C57BL/6) | murine) (UniProt P06339); experiment: SPR
Chain of UniProt P06339 (P06339 21-357, chain 1 of 2): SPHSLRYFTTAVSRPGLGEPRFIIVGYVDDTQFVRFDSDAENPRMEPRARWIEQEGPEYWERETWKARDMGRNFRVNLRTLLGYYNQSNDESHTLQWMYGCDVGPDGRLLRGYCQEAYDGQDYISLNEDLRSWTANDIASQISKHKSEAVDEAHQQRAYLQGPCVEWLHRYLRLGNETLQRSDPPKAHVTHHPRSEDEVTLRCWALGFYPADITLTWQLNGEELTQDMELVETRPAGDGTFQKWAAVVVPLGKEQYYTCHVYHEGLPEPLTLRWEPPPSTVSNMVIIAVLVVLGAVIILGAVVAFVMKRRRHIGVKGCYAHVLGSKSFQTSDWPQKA
Chain of UniProt P06339 (P01887 21-119, chain 2 of 2, further chain): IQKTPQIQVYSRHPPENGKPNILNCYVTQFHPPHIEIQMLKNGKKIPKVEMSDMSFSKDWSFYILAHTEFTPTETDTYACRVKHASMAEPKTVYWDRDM

For GMGGGGGLL, the “Binding of poly-Gly peptides to Qa-1^b (in words)” value (Qa-1^b [1]) was “very little binding”.

With MAPRTLLLL the “Blocking of / binding to Qa-1^b at 20 μM (in words)” value (Qa-1^b [1]; Fig. 1 D, 0.5 μM sQa-1^b) was “failed to bind”.

In the case of VMSPTVLLL, the “Solubility in 2% DMSO in HBS” value ([2]; 2% DMSO in HBS (SPR running buffer)) is reported as “remained soluble” and the “Solubility in aqueous solvents” value ([2]; aqueous solvents) is reported as “not soluble in aqueous solvents”.

With GMGGGGLLL the “Blocked binding of sQa-1^b to immobilized QdmC5 peptide” value (Qa-1^b [1]; highest concentration tested (20 μM)) was > 50%, the “Blocking activity at 200 nM (in words)” value (Qa-1^b [1]; titration, 200 nM) was “none” and the “Blocking activity at 2 μM (in words)” value (Qa-1^b [1]; titration, 2 μM) was “relatively little blocking activity”.

For AMAPCTLLL [QdmC5], the “Binding of soluble protein to immobilized peptide (in words)” value (sM3) was “failed to bind” and the “Binding of soluble protein to immobilized peptide (in words)” value (sCD1) was “failed to bind”.

In the case of MGAMAPRTL, the “Blocking of / binding to Qa-1^b at 20 μM (in words)” value (Qa-1^b [1]; Fig. 1 D, 0.5 μM sQa-1^b) is reported as “failed to bind”.

“soluble Qa-1^b/β2-microglobulin dimer (from UniProt P06339 21-357; P01887 21-119) (complex)” showed an RU, binding in the absence of peptide [3] of 230 RU, an RU, binding in the absence of peptide [4] of 263 RU and an RU, binding in the absence of peptide [5] of 345 RU. For the same molecule, the RU, binding in the absence of peptide [6] was 276 RU.

In the case of AMAPRTLLL [Qdm, reference compound], the “Blocking of Qa-1^b binding / binding ability over the titration (in words)” value (Qa-1^b [1]; Fig. 1 D, 0.5 μM sQa-1^b, competitor 200 nM to 20 μM, 1 μl/min for 20 min) is given as “completely blocked binding”, the “Binding to Qa-1^b in 2% DMSO (in words)” value (Qa-1^b [1]; Fig. 3 B, running buffer 2% DMSO in HBS) is given as “bind Qa-1^b” and the “Affinity of binding to Qa-1^b (in words)” value (Qa-1^b [7]) is given as “very high affinity”.

For “10-mer: Qdm extended by adding a leucine at position 10 (AMAPRTLLLL)”, the “Binding at 200 nM (in words)” value (Qa-1^b [1]; Fig. 1 D, 0.5 μM sQa-1^b, competitor 200 nM) was “almost no binding” and the “Binding relative to the Qdm nonamer at 20 and 2 μM (in words)” value (Qa-1^b [1]; Fig. 1 D, 0.5 μM sQa-1^b, competitor 20 and 2 μM) was “decreased binding relative to the nonamer”.

For GMGGGGLGL, the “Binding of poly-Gly peptides to Qa-1^b (in words)” value (Qa-1^b [1]) was “very little binding”.

In the case of AMAPRTLLL [Qdm peptide (…)], the RU of sQa-1^b left on immobilised QdmC5 with 20 μM Qdm [8] is reported as 25 RU.
